# From ChEMBL document CHEMBL1949639, “New losartan-hydrocaffeic acid hybrids as antihypertensive-antioxidant dual drugs: Ester, amide and amine linkers” (2012)
# Columns and labels:
# [1] = Antihypertensive activity against angiotensin-2-induced cell contraction in Wistar rat VSMC assessed as changes in planar cell surface area after 30 mins by planimetric technique; type: functional
# Method in brief: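 VSMC from thoracic aortas of Wistar rats, collagenase-digested, grown in DMEM/Ham's F-12 with 10% foetal calf serum at 37 °C, 5% CO2, used at passages 3–5. Cells in Tris-glucose buffer pH 7.45 with angiotensin II plus compound, […], for 30 min. Photographed at 0 and 30 min, planar surface area by planimetry. 4–8 cells per experiment, mean of 5 experiments gives percent inhibition of contraction.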
# [2] = Antioxidant activity assessed as trolox equivalent of ABTS radical scavenging activity relative to control; type: functional
# Method in brief: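 Metmyoglobin/H2O2 oxidation of ABTS to its radical, read as absorbance at 600 nm in 96-well format. Samples taken from K2CO3-solubilised stocks diluted in PBS. Activity expressed as TEAC: the concentration (mM) giving the same percentage change in ABTS radical absorbance as 1 mM Trolox.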
# [3] = system: Rattus norvegicus; experiment: Antihypertensive activity in Wistar rat assessed as decrease of L-NAME-induced systolic arterial pressure at 20 mg/kg, po administered with drinking water qd for 3 days by sphygmomanometer; type: functional, Artery; details: dose 30 mg/kg, in the assay text read “30 mg/kg” for “20 mg/kg”
# Method in brief: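 Two-month-old male Wistar rats received L-NAME in drinking water (20 mg/kg/day). After one week, losartan (20 mg/kg/day) or hybrids (30 mg/kg/day) were given daily in drinking water for three days. At least six animals per group. Arterial pressure measured in conscious rats by tail-cuff sphygmomanometer.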
smiles,measurement,setting,value
CCCCc1nc(Cl)c(CO)n1Cc1ccc(-c2ccccc2-c2nnn[nH]2)cc1 [LOSARTAN],inhibition (INH),[1],93%
same,Ratio,[2],0.03
same,Activity,[3],13 mmHg
CCCCc1nc(Cl)c(CNCCCc2ccc(O)c(O)c2)n1Cc1ccc(-c2ccccc2-c2nn[nH]n2)cc1,inhibition (INH),[1],92%
same,Ratio,[2],0.13
CCCCc1nc(Cl)c(C(=O)NCCCc2ccc(O)c(O)c2)n1Cc1ccc(-c2ccccc2-c2nn[nH]n2)cc1,inhibition (INH),[1],93%
same,Ratio,[2],0.17
same,Activity,[3],1 mmHg
CC[C@H](C)[C@H](NC(=O)[C@H](Cc1ccc(O)cc1)NC(=O)[C@@H](NC(=O)[C@H](CCCNC(=N)N)NC(=O)[C@@H](N)CC(=O)O)C(C)C)C(=O)N[C@@H](Cc1cnc[nH]1)C(=O)N1CCC[C@H]1C(=O)N[C@@H](Cc1ccccc1)C(=O)O [ANGIOTENSIN II],inhibition (INH),[1],82%
CCCCc1nc(C(=O)OCCCc2ccc(O)c(O)c2)c(Cl)n1Cc1ccc(-c2ccccc2-c2nn[nH]n2)cc1,inhibition (INH),[1],95%
same,Ratio,[2],0.24
same,Activity,[3],14 mmHg
COc1cc(C(=O)O)ccc1O,Ratio,[2],0.202
CC(C)(C)c1cc(CC(=O)O)cc(C(C)(C)C)c1O,Ratio,[2],1.06
CCCCc1nc(Cl)c(C(=O)OCCCc2ccc(O)c(O)c2)n1Cc1ccc(-c2ccccc2-c2nn[nH]n2)cc1,inhibition (INH),[1],88%
same,Ratio,[2],0.1
same,Activity,[3],9 mmHg
CC(C)(C)c1cc(C(=O)O)cc(C(C)(C)C)c1O,Ratio,[2],0.181
O=C(O)/C=C/c1ccc(O)c(O)c1,Ratio,[2],0.2
CCCCc1nc(Cl)c(CNC(=O)CCc2ccc(O)c(O)c2)n1Cc1ccc(-c2ccccc2-c2nn[nH]n2)cc1,inhibition (INH),[1],90%
same,Ratio,[2],0.27
same,Activity,[3],13 mmHg
O=C(O)CCc1ccc(O)c(O)c1 [DIHYDROCAFFEIC ACID],inhibition (INH),[1],85%
same,Ratio,[2],0.36
COc1cc(C(=O)O)cc(OC)c1O,Ratio,[2],1.07
CCCCc1nc(Cl)c(COC(=O)CCc2ccc(O)c(O)c2)n1Cc1ccc(-c2ccccc2-c2nnn[nH]2)cc1,inhibition (INH),[1],94%
same,Ratio,[2],0.31
same,Activity,[3],29 mmHg
O=C(O)c1ccc(O)c(O)c1,Ratio,[2],0.153
CCCCc1nc(Cl)c(C(=O)O)n1Cc1ccc(-c2ccccc2-c2nn[nH]n2)cc1,Ratio,[2],0.03
